Source: PubChem
HCT116 PTEN-null: PTEN-deleted cell growth suppression | HCT116 PTEN-null viability, CellTiter-Glo, 60 h; hits give low values | viability, % at 10 µM | hit rate 1.2% among 140,000 | AID 827;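 active = viability at or below a set limit, 4 SD under the median of all tested compounds, cut at about 3.7% in these data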;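 also: PTEN knockout HCT116 line with beta catenin targeted HCT116 as companion control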
H69AR growth 86K: blocks growth of human H69AR lung tumor cells; H69AR lung tumor viability, ATP luminescence, 72 h; hits give low values; viability, % at 10 µM; hit rate 6% among 85,000;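 active = viability at or below 40%; inactive = viability above 40%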;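 also: multidrug resistant small cell line overexpressing MRP-1 efflux transporter; 100% = mean luminescence of untreated control wells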
bCat KO growth: beta-catenin-lacking colon tumor cell growth suppression | hit rate 1.5% among 140,000 | HCT116 beta-catenin knockout viability, CellTiter-Glo, 60 h; hits give low values | AID 818 | viability, % at 10 µM;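 active = viability at or under a set limit, the compound median less 4 SD, cut at about 6% in these data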;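 also: 0% = Hyamine 1622 control at 20 µM and 100% = untreated cell control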
Fibroblast inh: blocks proliferation of human lung fibroblasts; LL 47 human lung fibroblast viability, ATP luminescence; hits give low values; viability, % at 10 µM; hit rate 1.1% among 85,000; AID 719;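 active = viability at or below 50% in the single dose screen; inactive = viability above 50%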;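 also: compound exposure lasted 72 h before the ATP readout; 100% = median luminescence of untreated cell-only wells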
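Assay system: human lung fibroblast line LL 47, low passage. Input: 1,150 fibroblasts seeded per well. Times: overnight cell rest, 72 h compound treatment at 37 °C. Evaluation: % viability of median cell-only signal. Technique: luminescent ATP detection, CellTiter-Glo. Control set: cell-only wells, no compound.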
HUVEC inhibit: inhibitors of human endothelial cell proliferation. HUVEC proliferation, CellTiter-Glo luminescence, 72 h; hits give low values. viability, % at 10 µM (by protocol). hit rate 1.1% among 86,000;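 active = viability at or below 30%; inactive = viability above 30%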;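 also: 100% = median luminescence of DMSO-only cell control wells on each plate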
Active calls of the source: *; x = not tested or not shown. Shown is part of a subset that was picked to be rich in hits.

SMILES | HCT116 PTEN-null | H69AR growth 86K | bCat KO growth | Fibroblast inh | HUVEC inhibit
O=C(N/N=C/C=C/c1ccccc1)c1cccc(Br)c1 | 57.1 | 37.5* | 58.6 | 77.0 | 79.7
COc1ccc(NC(=O)COn2nnc3ccc(Cl)cc32)cc1OC | 82.9 | 39.3* | 88.5 | 85.5 | 92.9
CNc1cccc2c1C(=O)c1ccccc1C2=O | 73.1 | x | 82.9 | x | x
COc1ccccc1-n1cnnc1SC(C)C(=O)Nc1cccc([N+](=O)[O-])c1 (stereo not drawn) | 92.2 | x | 95.9 | x | x
COc1ccc(NS(=O)(=O)c2ccc(N/N=C(\C)c3ccncc3)c([N+](=O)[O-])c2)cc1 | 16.6 | x | 22.7 | x | x
CC(C)(C)OC(=O)N1CC=C2C(C#N)=C(N)C(C#N)(C#N)C(c3cccs3)C2C1 (stereo not drawn) | 77.7 | 22.7* | 81.3 | 90.3 | 76.6
Cc1cccc(NC2=C/C(=N/S(=O)(=O)c3cccs3)c3ccccc3C2=O)c1 | 76.1 | x | 79.0 | x | x
Cc1ccc(C(=O)/C=C/c2ccc(F)cc2)o1 | 9.2 | x | 8.6 | x | x
CCOC(=O)c1ccccc1Nc1cn(C(C)=O)c2ccccc12 | 14.7 | 23.2* | 10.0 | 45.9* | 57.5
CC(C)(C)/C(O)=C(/C#N)c1nc2ccccc2[nH]1 | 89.2 | 83.4 | 87.9 | 93.7 | 98.6
Cc1cnc(Nc2nc3ccccc3o2)nc1C(=O)Nc1cccc(C(F)(F)F)c1 | 33.2 | 1.3* | 70.8 | 44.3* | 45.4
O=c1sc(/C=N/Nc2ccccc2)c(Cl)n1Cc1ccccc1 | 75.9 | x | 86.8 | x | x
COc1ccc(S(=O)(=O)Nc2ccc(O)c3ccccc23)cc1 | 2.3* | 1.8* | 1.5* | 92.8 | 2.3*
O=C(c1cn(-c2ccccc2)nc1-c1cccs1)N1CCN(c2ccccc2)CC1 | 25.8 | 10.6* | 30.0 | 75.4 | 53.1
O=C(CN1/C(=C(/O)c2ccccc2)C(=O)c2ccccc2S1(=O)=O)c1ccccc1 | 63.4 | 28.4* | 65.2 | 94.4 | 87.4
CCCC(=O)Nc1ccc(C)c(O)c1 | 1.0* | x | 1.0* | x | x
CCOC(=O)C1(Nc2nccs2)Sc2ccccc2NC1=O (stereo not drawn) | 20.9 | 15.8* | 18.9 | 81.8 | 68.0
O=C(Nc1ccc(Br)cc1)c1ccc(N2C(=O)C3CC=C(Cl)CC3C2=O)cc1 (stereo not drawn) | 85.0 | 25.4* | 89.1 | 91.7 | 36.4
Cc1cc2nc(-c3ccc(SCC(=O)N4CCOCC4)nc3)[nH]c2cc1C | 32.0 | 28.2* | 36.2 | 91.4 | 44.9
O=C(OCC(=O)N1CCCCC1)c1cc(NS(=O)(=O)c2ccc(Cl)c([N+](=O)[O-])c2)ccc1O | 77.1 | x | 78.0 | x | x
CCN1CCc2c(sc(NC(=O)Nc3ccc(Cl)c(Cl)c3)c2C(N)=O)C1 | 3.8* | x | 14.2 | x | x
Cn1nc([N+](=O)[O-])nc1Sc1nnc(-c2ccccc2)o1 | 2.6* | 2.6* | 3.4* | 66.6 | 62.3
CCCc1ccc(-c2cc(NC(=O)CSc3n[nH]c(N)n3)n(-c3ccccc3)n2)cc1 | 45.9 | 16.9* | 59.6 | 94.1 | 16.6*
CC(C)(/C=N/O)/[N+]([O-])=C/C=[N+](\[O-])C(C)(C)/C=N/O | 101.0 | 88.7 | 98.7 | 92.2 | 96.3
COc1cccc(/C=N\n2c(C)nnc2C)c1OC | 94.8 | x | 97.6 | x | x
SMILES | HCT116 PTEN-null | H69AR growth 86K | bCat KO growth | Fibroblast inh | HUVEC inhibit
COc1ccc(C(=O)N/N=C/c2cc3ccccc3[nH]c2=S)cc1 | 56.1 | x | 46.5 | x | x
Cc1noc(C)c1CSc1cc(C)c2ccccc2n1 | 79.9 | 22.5* | 92.4 | 89.8 | 96.8
COC(=O)Cn1c(=NC(=O)c2ccc(Cl)s2)sc2cc(F)ccc21 | 58.3 | x | 60.8 | x | x
COC(=O)c1sccc1NC(=O)c1ccc(OC)cc1OC | 85.1 | x | 87.4 | x | x
CCOc1ccc(C(=O)N/N=C/c2cc(Cl)ccc2[N+](=O)[O-])cc1 | 61.9 | x | 61.0 | x | x
C=CCn1c(SCC(=O)Nc2ccccc2C)nc2sc(C)c(C)c2c1=O | 99.0 | 30.8* | 84.2 | 92.7 | 82.8
CCn1c2ccccc2c2cc(Nc3cc(C)nc4ncnn34)ccc21 | 10.1 | 31.2* | 15.3 | 44.8* | 29.8*
Cc1cc(Nc2ccccc2)nc(NCc2ccccc2)n1 | 5.5 | x | 6.8 | x | x
COc1cc2c(=O)n(Cc3ccccc3)c(=O)n(CC(=O)NCCc3ccccc3)c2cc1OC | 32.5 | 33.4* | 67.3 | 64.5 | 75.9
Cc1ccc(C(=O)NNC2=Nc3cccc4cccc2c34)cc1 | 13.6 | x | 20.3 | x | x
COc1ccc(C2=Nn3c(nnc3-c3ccco3)SC2)cc1 | 59.0 | 20.0* | 73.1 | 78.3 | 65.8
CCN(c1ccccc1)S(=O)(=O)c1ccc(OC)c(OC)c1 | 106.3 | 104.7 | 100.4 | 91.0 | 119.3
COC(=O)c1c(NC(=O)CSc2nc3ccccc3c(=O)n2Cc2ccco2)sc(C)c1C | 60.8 | x | 40.6 | x | x
CCn1c(SCC(=O)N/N=C/c2ccc(O)c(OC)c2)nc2ccccc21 | 88.8 | x | 85.7 | x | x
COC(=O)/C=C1\C(=O)N(c2nc3ccccc3s2)C(=S)N1c1ccc(F)cc1 | 58.1 | 46.3 | 50.4 | 49.7* | 64.4
COc1ccc(-c2nn(-c3ccccc3)cc2/C=N/NC(=O)c2ccc3c(c2)OCO3)cc1 | 67.4 | x | 72.2 | x | x
CCOC(=O)c1ccc(Nc2nnc(C(C)(C)C)c(=O)[nH]2)cc1 | 44.4 | 2.6* | 49.8 | 69.4 | 54.7
COc1cccc(/C=C/C(=O)c2ccc[nH]2)c1 | 32.3 | 19.0* | 35.0 | 77.3 | 76.1
Cc1cc(NC(=O)CSc2nc3c(c(=O)n2CCc2ccccc2)SC(C)C3)no1 (stereo not drawn) | 94.6 | 73.4 | 89.5 | 75.4 | 83.7
c1ccc(C(CN2CCOCC2)c2ccccc2)cc1 | 80.8 | 91.0 | 84.1 | 98.4 | 99.8
Cc1ccc(C(=O)Nc2sc3c(c2C(=O)NCc2ccco2)CCCC3)cc1 | 106.1 | 11.2* | 97.3 | 96.3 | 44.4
Cc1ccc(/C(=N\O)c2oc3c(C)c4oc(=O)cc(C)c4cc3c2C)cc1 | 2.6* | 89.3 | 2.0* | 92.5 | 51.4
CC(=O)N/C(=C\c1ccccc1)C(=O)OCC(=O)N(C)C1CCCCC1 | 88.3 | x | 90.4 | x | x
Cc1ccc(C2=CC(c3cccs3)n3nnnc3N2)cc1 (stereo not drawn) | 70.8 | x | 80.9 | x | x
CN1CCc2nc3sc(C(=O)C45CC6CC(CC(C6)C4)C5)c(N)c3cc2C1 | 0.6* | x | 3.5* | x | x
SMILES | HCT116 PTEN-null | H69AR growth 86K | bCat KO growth | Fibroblast inh | HUVEC inhibit
COC(=O)c1sccc1NC(=O)COc1ccc(Cl)cc1Cl | 79.7 | x | 77.5 | x | x
CN(C)CCNc1oc(COc2ccc(-c3ccccc3)cc2)nc1C#N | 75.4 | 15.3* | 87.7 | 45.2* | 39.7
CCn1cc(C(=O)NCc2cccnc2)c(=O)c2cc(F)c(N3CCN(C(=O)c4ccco4)CC3)cc21 | 71.5 | 34.7* | 82.4 | 102.0 | 107.0
CC1CCN(c2ccc(C(=O)NCc3ccco3)cc2[N+](=O)[O-])CC1 | 73.7 | x | 82.6 | x | x
CCN(CC)S(=O)(=O)c1ccc(N2CCN(c3cccc(OC)c3)CC2)c([N+](=O)[O-])c1 | 65.8 | x | 62.8 | x | x
Cc1c(/C=N/n2cnnc2)c2ccccc2n1CCOc1ccccc1 | 100.9 | 32.3* | 94.0 | x | 76.7
